The results in this text go back to ChEMBL document CHEMBL1142490, “2-Phenyl-imidazo[1,2-a]pyridine compounds containing hydrophilic groups as potent and selective ligands for peripheral benzodiazepine receptors: synthesis, binding affinity and electrophysiological studies” (J Med Chem, 2008).

Test [1] in a line: Displacement of [3H]flunitrazepam from central benzodiazepine receptor in Sprague-Dawley rat cerebral cortex membrane by liquid scintillation counting. It is filed as tissue-based. The gist of the method:
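Rat cortical membranes in 50 mM Tris-HCl, pH 7.4, 0.4–0.5 mg protein. Incubated with [3H]flunitrazepam (0.5 nM final) for 60 min at 0 °C. Filtration, then scintillation counting. Nonspecific binding defined with 5 µM diazepam. Ki from three experiments in duplicate.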
(In a radioligand displacement assay an active substance lowers the binding of a labelled ligand.)

The target in a further test is Translocator protein (Rattus norvegicus, UniProt P16257). As to the kind of experiment: Displacement of [3H]PK11195 from peripheral benzodiazepine receptor in Sprague-Dawley rat cerebral cortex membrane by liquid scintillation counting. Type of test: tissue-based. The gist of the method:
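Rat cerebral cortex membranes are washed in PBS, pH 7.4. Incubation with [3H]-ligand (1 nM final), 0.15–0.20 mg protein, 90 min. Filtration on PEI-presoaked GF/B filters, then scintillation counting. Nonspecific binding defined with 10 µM unlabelled ligand. Ki from three experiments in duplicate.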

The species entered for test [2] is Rattus norvegicus. The test is described as follows: Selectivity ratio of Ki for central benzodiazepine receptor to Ki for peripheral benzodiazepine receptor in Sprague-Dawley rat cerebral cortex membrane. Type of test: tissue-based.
Test [3] has as its target T1, GABA-A receptor; alpha-1/beta-2/gamma-2 (Homo sapiens) (UniProt P14867+P47870+P18507). As to the kind of experiment: Agonist activity at human recombinant GABAA alpha-1-beta-2-gamma-2L receptor expressed in Xenopus oocytes assessed as change in GABA-induced chloride current amplitude at 1 uM by voltage clamp technique. Type of test: functional, cell-based. Conditions: Oocyte. In outline:
(§1)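 Xenopus oocytes (stage V–VI, defolliculated) are nuclear-injected with human α1, β2 and γ2L cDNAs (1:1:1) and recorded about 24 h later. Two-electrode voltage clamp at -70 mV, MBS perfusion, room temperature. […] Reported as percent change from control; 5–10 oocytes per concentration.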

Test [4] has as its target T1, GABA-A receptor; alpha-1/beta-2/gamma-2 (Homo sapiens). The test is described as follows: Agonist activity at human recombinant GABAA alpha-1-beta-2-gamma-2L receptor expressed in Xenopus oocytes assessed as change in GABA-induced chloride current amplitude at 10 uM by voltage clamp technique. Type of test: functional, cell-based. Conditions: Oocyte. The gist of the method: as §1

Test [5] shares this target. As to the kind of experiment: Agonist activity at human recombinant GABAA alpha-1-beta-2-gamma-2L receptor expressed in Xenopus oocytes assessed as inhibition of GABA-induced chloride current amplitude at 10 uM in presence of 10 uM flumazenil by voltage clamp technique. It is filed as functional, cell-based. Conditions: Oocyte. The gist of the method: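 Two-electrode voltage clamp (-70 mV) of oocytes expressing human α1β2γ2L GABAA receptors. Percent change of GABA response by compound at 10 µM measured with and without flumazenil at 10 µM. Mean of four oocytes ± SEM.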

The species entered for test [6] is Rattus norvegicus. The test is described as follows: Agonist activity at GABAA alpha-1-beta-2-gamma-2L receptor in Sprague-Dawley rat hippocampal CA1 pyramidal neurons assessed as increase in miniature inhibitory postsynaptic current amplitude at 30 uM after 30 mins by whole-cell patch clamp technique. It is filed as functional, tissue-based. Conditions: Hippocampus. The gist of the method: (§2)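 Coronal hippocampal slices (300 µm) from male Sprague-Dawley rats anesthetized with ketamine (250 mg/kg i.p.) are recovered in ACSF, 40 min at 34 °C, then 30 min at room temperature. Whole-cell recordings of mIPSCs from CA1 pyramidal neurons at -65 mV, CsCl-based internal with QX-314. Compound bath-perfused at 30 µM for 30 min. Readout is mIPSC amplitude or decay time versus the pre-drug control.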
On the technique in general: In patch-clamp work, channel activity is measured electrically.

Test [7] is filed under the species Rattus norvegicus. The test is described as follows: Agonist activity at GABAA alpha-1-beta-2-gamma-2L receptor in Sprague-Dawley rat hippocampal CA1 pyramidal neurons assessed as increase in miniature inhibitory postsynaptic current decay time at 30 uM after 30 mins by whole-cell patch clamp technique. It is filed as functional, tissue-based. Conditions: Hippocampus. In outline:
as §2

Test [8] is filed under the species Rattus norvegicus. The test is described as follows: Agonist activity at GABAA alpha-1-beta-2-gamma-2L receptor in Sprague-Dawley rat hippocampal CA1 pyramidal neurons assessed as inhibition of miniature inhibitory postsynaptic current amplitude at 30 uM after 30 mins in presence of 1 uM finasteride by whole-cell patch clamp technique. Type of test: functional, tissue-based. Conditions: Hippocampus. The gist of the method:
(§3)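 Rat hippocampal slices, whole-cell mIPSC recording from CA1 pyramidal neurons at -65 mV. Compound (30 µM) co-applied with finasteride (1 µM) for 30 min. Change in mIPSC amplitude or decay averaged over a 3 min period and given as mean percent change, n = 6.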

Test [9] is filed under the species Rattus norvegicus. The test is described as follows: Agonist activity at GABAA alpha-1-beta-2-gamma-2L receptor in Sprague-Dawley rat hippocampal CA1 pyramidal neurons assessed as inhibition of miniature inhibitory postsynaptic current decay time at 30 uM after 30 mins in presence of 1 uM finasteride by whole-cell patch clamp technique. As to conditions: Hippocampus. It is filed as functional, tissue-based. The gist of the method:
as §3

SMILES strings stand for the structures. Where “and” joins values, the source holds several entries; their conditions need not be identical. Equal entries are not always repeated. Calls of active or inactive are those of the source. The calls are words filed in the database; no cut-off is given here. A value given as a limit tells only on which side of the number the result lay.

Sequence of Translocator protein (P16257 whole entry, looked up): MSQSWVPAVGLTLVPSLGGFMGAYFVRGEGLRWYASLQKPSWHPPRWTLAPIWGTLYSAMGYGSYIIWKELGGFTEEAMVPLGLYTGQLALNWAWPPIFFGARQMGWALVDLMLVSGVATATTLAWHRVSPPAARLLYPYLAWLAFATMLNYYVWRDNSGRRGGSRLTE

Usually Ki stands for the equilibrium dissociation constant of an inhibitor or competing ligand from its target. Read a low Ki as tighter binding. In the case of `CCCCN(C)C(=O)Cc1c(-c2ccc(Cl)c(N)c2)nc2c(Cl)cccn12`, the inhibition constant (Ki) in test [1] is 194 nM; at Translocator protein, 1.04 nM. The Ratio Ki in the test listed under Rattus norvegicus [2] worked out at 187. Moreover, the Activity in [3] is 9.5%; in test [4], 10.7%.
Take `COc1ccc(-c2nc3c(Cl)cc(Cl)cn3c2CC(=O)N(C)c2ccccc2)cc1`: the Ki came to 1000 nM in [1] and 0.23 nM at Translocator protein. Besides, the Activity in test [3] was -8.1%; in test [4], -8%.
Turning to `CCCN(CCC)C(=O)Cc1c(-c2ccc(N)cc2)nc2c(Cl)cc(Cl)cn12` [listing 1 of 3 here], the Ki in [1] came to 1020 nM; at Translocator protein, 2.76 nM.
As for `CCCCN(C)C(=O)Cc1c(-c2ccc(O)cc2)nc2c(Cl)cc(Cl)cn12`, the inhibition constant Ki in test [1] is 2930 nM; on Translocator protein, 0.87 nM. Moreover, the values for the Activity in [3] and in [4] were 7.9% and -23.6%, respectively.
Turning to `CCCN(CCC)C(=O)Cc1c(-c2ccc(Cl)cc2)nc2c(NC(=O)CN)cccn12`, the Ki in test [1] was above 10 nM; at Translocator protein, 14.2 nM.
In the case of `CCCN(CCC)C(=O)Cc1c(-c2ccc(N)cc2)nc2c(Cl)cc(Cl)cn12` [listing 2 of 3 here], the Activity in test [3] is 8.1% and 29.9%.
With `CCCN(CCC)C(=O)Cc1c(-c2ccc(O)cc2)nc2c(Cl)cc(Cl)cn12`, the Ki in test [1] is above 10 nM; on Translocator protein it was 1.31 nM. In the test listed under Rattus norvegicus [2], the Ratio Ki is above 1000. In addition, the Activity in test [3] is -3.9%; in test [4], 23.8%.
As for `CCCN(CCC)C(=O)Cc1c(-c2ccc(OC)cc2)nc2c(Cl)cc(Cl)cn12`, the Ki in test [1] is above 10 nM; on Translocator protein, 0.31 nM. Also, the results for the Activity in [3] and in test [4] were 8.8% and 55.9%, respectively. Also, in test [5], the result was inactive.
For the molecule `CCCN(CCC)C(=O)Cc1c(-c2ccc([N+](=O)[O-])cc2)nc2c(Cl)cc(Cl)cn12`, the Ki in [1] was above 10 nM; at Translocator protein, 0.15 nM. Besides, the Activity in test [3] was -4.2%; in [4], -16.6%.
Turning to `CCCN(CCC)C(=O)Cc1c(-c2ccc(N)cc2)nc2c(Cl)cc(Cl)cn12` [listing 3 of 3 here], the inhibition constant (Ki) was determined as 246 nM in test [1] and 2.22 nM at Translocator protein.
Turning to `CCCN(CCC)C(=O)Cc1c(-c2ccc(Cl)c([N+](=O)[O-])c2)nc2c(Cl)cc(Cl)cn12`, the figures for the Ki (in test [1]; on Translocator protein) were above 10 nM and 0.24 nM, respectively. The Activity in [3] turned out to be 14.9%; in [4] it was 9.6%. Besides, the result in the test filed under Rattus norvegicus [6] and in the test listed under Rattus norvegicus [7] was Active. For the same molecule, the result in the test filed under Rattus norvegicus [8] and in the test filed under Rattus norvegicus [9] was inactive.
At Translocator protein, `CCCCN(C)C(=O)Cc1c(-c2ccc(Cl)c([N+](=O)[O-])c2)nc2c(Cl)cc(Cl)cn12` displayed a Ki of 0.3 nM. For the same molecule, the values for the Activity in test [3] and in [4] were -10.2% and -9.6%, respectively.
Take `CCCCN(C)C(=O)Cc1c(-c2ccc(Cl)c([N+](=O)[O-])c2)nc2c(Cl)cccn12`: the inhibition constant Ki in test [1] is above 10 nM; at Translocator protein, 1.16 nM. The Activity is 12.1% in test [3] and -20% in [4].
As to `CN(C(=O)Cc1c(-c2ccc(O)cc2)nc2c(Cl)cc(Cl)cn12)c1ccccc1`, the Ki came to 5130 nM in [1] and 0.32 nM at Translocator protein. Moreover, the Ratio Ki in the test filed under Rattus norvegicus [2] was above 1000. Moreover, the Activity is -5.9% in test [3] and 6.7% in [4].
Regarding `CCCCN(C)C(=O)Cc1c(-c2ccc(Cl)c(N)c2)nc2c(Cl)cc(Cl)cn12`, the inhibition constant (Ki) in test [1] is 535 nM; at Translocator protein, 0.78 nM. In addition, the Ratio Ki in the test filed under Rattus norvegicus [2] worked out at 686.
In the case of `CCCCN(C)C(=O)Cc1c(-c2ccc(OC)cc2)nc2c(Cl)cc(Cl)cn12`, the Ki was above 10 nM in [1] and 0.73 nM on Translocator protein. The Activity in test [3] was 24.8%; in test [4], -16.5%.
Regarding `CCCN(CCC)C(=O)Cc1c(-c2ccc(Cl)cc2)nc2c(NC(=O)CCCC(=O)O)cccn12`, the results for the Ki (in [1]; on Translocator protein) were above 10 nM and 118 nM, respectively. Besides, the Activity is 7.3% in test [3] and -1.9% in test [4].
In the case of `CCCN(CCC)C(=O)Cc1c(-c2nccs2)nc2c(Cl)cc(Cl)cn12`, the Ki in test [1] was above 10 nM; at Translocator protein, 2.07 nM. For the same molecule, the Activity worked out at 6.3% in test [3] and 60.6% in test [4].
In the case of `CCCN(CCC)C(=O)Cc1c(-c2ccc(Cl)c(NC(=O)CCC(=O)O)c2)nc2c(Cl)cc(Cl)cn12`, the results for the Ki (in test [1]; on Translocator protein) were above 10 nM and 14.4 nM, respectively. In addition, the Activity in test [3] is 11.5%; in test [4], 10%.
At Translocator protein, `CCCN(CCC)C(=O)Cc1c(-c2ccc(Cl)c(N)c2)nc2c(Cl)cc(Cl)cn12` [listing 1 of 3 here] gave a Ki of 0.45 nM.
Turning to `CCCN(CCC)C(=O)Cc1c(-c2ccc(Cl)c(N)c2)nc2c(Cl)cc(Cl)cn12` [listing 2 of 3 here], the inhibitory constant (Ki) in test [1] was above 10 nM; on Translocator protein, 0.33 nM.
`CN(C(=O)Cc1c(-c2nccs2)nc2c(Cl)cc(Cl)cn12)c1ccccc1`: the inhibition constant Ki in test [1] is above 10 nM; on Translocator protein it was 1.44 nM. Besides, the Activity was -1.2% in [3] and 19.4% in test [4].
As for `CCCN(CCC)C(=O)Cc1c(-c2ccc(Cl)cc2)nc2c(NC(=O)CCC(=O)OCC)cccn12`, the inhibitory constant (Ki) is above 10 nM in [1] and 0.86 nM on Translocator protein.
For `CCCN(CCC)C(=O)Cc1c(-c2ccc(OC(=O)CCC(=O)OC)cc2)nc2c(Cl)cc(Cl)cn12`, the values for the inhibition constant Ki (in test [1]; at Translocator protein) were above 10 nM and 1.69 nM, respectively. Also, the Activity worked out at 16.6% in test [3] and 37.5% in test [4].
In the case of `CCCN(CCC)C(=O)Cc1c(-c2ccc(Cl)cc2)nc2c(NC(=O)CC(=O)O)cccn12`, the Ki in test [1] was above 10 nM; at Translocator protein, 193 nM. Besides, the Activity in test [3] amounted to 9.6%; in test [4], 19.8%.
With `CCC(C)N(C)C(=O)c1cc2ccccc2c(-c2ccccc2Cl)n1` (configuration not stated) [PK-11195], the inhibition constant Ki in test [1] was above 10 nM. Also, the Activity was 4.9% in test [3] and 9.4% in test [4].
Consider `CCCN(CCC)C(=O)Cc1c(-c2ccc(OC(=O)CN)cc2)nc2c(Cl)cc(Cl)cn12`, for which the inhibition constant Ki was above 10 nM in [1] and 1.52 nM at Translocator protein. Also, the Activity in test [3] is 26.6%; in test [4], 71%.
Turning to `CCCN(CCC)C(=O)Cc1c(-c2ccc(Cl)c(N)c2)nc2c(Cl)cc(Cl)cn12` [listing 3 of 3 here], the Activity in test [3] was -6.2% and -2.9%.
Regarding `CCCN(CCC)C(=O)Cc1c(-c2ccc(Cl)cc2)nc2c(NC(=O)CCC(=O)O)cccn12`, the Ki in [1] was above 10 nM; on Translocator protein, 285 nM. Moreover, the Activity in test [3] worked out at 1.3%; in test [4], 12.3%.
